# Measurements from different studies.
# Target: Serine/threonine-protein kinase 10 (STK10, Homo sapiens, UniProt O94804)
SMILES,observed,technique,concentration,remaining binding [%]
C[C@H]1CCN(c2nccc(-c3cnn4ncccc34)n2)C1,binding,,1 µM,100
O=C(O)[C@@H]1[C@@H](Cn2nnc3ccccc3c2=O)CC[C@H]1C(=O)c1ccc(OCCC2CCOCC2)cc1,cell-free assay,competition with immobilised ligand,1 µM,84
COc1cnc(Nc2cccc(S(N)(=O)=O)c2)nc1N1CCN(c2ccccc2)C(=O)C1,binding,competition with immobilised ligand,1 µM,100
O=C(Nc1c[nH]nc1C(=O)NC1CCNCC1)c1cc(F)cc(F)c1,binding,competition with immobilised ligand,1 µM,100
F[C@@H]1CCN(c2nccc(-c3cnn4ncccc34)n2)C1,binding,,1 µM,90
CNC(=O)[C@@H]1CC[C@@H](n2c(-c3ccc4cnccc4c3)nc3ccc(C(=O)NCc4cccc(C(N)=O)c4)cc32)C1,binding,competition with immobilised ligand,1 µM,83
CN(CCCC(F)(F)F)c1nccc(-c2cnn3ncccc23)n1,binding,,1 µM,100
O=C(NCCCN1CCOCC1)c1ccc(Nc2ncc(Cl)c(-c3ccc(Cl)s3)n2)cc1,binding,competition with immobilised ligand,1 µM,57
CC(C)CC(=O)N1CCc2nc(-c3ccc(Br)cc3)nc(N(C)Cc3ccccc3)c2C1,cell-free assay,competition with immobilised ligand,0.1 µM,100
FC(F)(F)Oc1cccc(-c2cnc3ccc(-c4ccncc4)nn23)c1,binding,competition with immobilised ligand,5 µM,0.3
Cc1c(NC(=O)c2cc(C(N)=O)nc3cc(F)ccc23)c(C(F)(F)F)nn1Cc1ccc(C(C)(C)C)cc1,cell-free assay,competition with immobilised ligand,1 µM,88
CN(C)c1ncc(F)c(-c2cnn3ncccc23)n1,binding,,1 µM,42
O=C(NCCCN1CCOCC1)c1ccc(Nc2nccc(-c3cc4ccccc4s3)n2)cc1,binding,competition with immobilised ligand,1 µM,94
c1cnn2ncc(-c3ccnc(N4CCC45COC5)n3)c2c1,binding,,1 µM,91
CN(C(=O)c1ccccc1)c1cc(N(C)c2ccc3c(c2)CCc2ccc(C(=O)NCCN4CCOCC4)cc2C3=O)ccc1F,cell-free assay,competition with immobilised ligand,1 µM,100
CCN1CCN(Cc2ccc(C(=O)Nc3ccc(C)c(Oc4ccc5c(c4)CC(=O)N5)c3)cc2C(F)(F)F)CC1,binding,competition with immobilised ligand,1 µM,3.2
CS(=O)(=O)NCC[C@H](NC(=O)c1cncc2c1cnn2-c1ccc(F)cc1)c1ccnc(S(C)(=O)=O)c1,cell-free assay,competition with immobilised ligand,1 µM,100
O=C(c1ccc(Nc2ncc(Cl)c(-c3ccc(Cl)s3)n2)cc1)N1CCC(N2CCCC2)CC1,binding,competition with immobilised ligand,1 µM,28
N[C@H]1CCN(c2nccc(-c3cnn4ncccc34)n2)C1,binding,,1 µM,98
CC(=O)N1CCC(c2ccc(C(=O)NC3=NCCN3)cc2C(F)(F)F)CC1,cell-free assay,competition with immobilised ligand,1 µM,100
